Series [1] deals with human liver microsomes (CYP, UGT). Kind of series: In vitro metabolism on human liver microsomes. It is filed as in vitro ADME. Conditions: for glucuronate metabolite detection after HLM incubation: with cofactors for UGT activity. A digest of the protocol:
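Test compound (1 mM) incubated at 37 °C with pooled HLMs from 50 donors of both sexes (20 mg protein/mL). Buffer was 100 mM potassium phosphate or 100 mM Tris-HCl, pH 7.4, each with 20 mM NADPH. Reactions stopped with acetonitrile at 0, 5, 30 and 60 min; supernatant analysed by HPLC-MS. % remaining vs 0 min; mean ± SEM; one-way ANOVA vs time 0.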

Series [2] in a line: Biodistribution study after single oral dose in wild-type C57BL/6 mice. It is filed as in vivo, mouse. Conditions: 60 mg/kg single oral dose.
The test system of series [3] is CFTR (G542X nonsense mutation). The format is in vivo, mouse. Conditions: 60 mg/kg daily oral, 15 days. A digest of the protocol: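 G542X homozygous mice (n = 5, genotyped by allele-specific PCR) gavaged daily from P21 for 15 days; 3 WT and 3 mutant mice given water as vehicle. Lung RNA (20–25 mg tissue) for real-time RT-PCR. Lung protein (40 mg tissue, RIPA plus 1% protease inhibitors, Bradford) for western blot, normalized to tubulin and negative control. Triplicate per mouse; mean ± SEM; two-way ANOVA vs untreated mutant.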

The format of series [4] is in vivo, mouse. Conditions: 60 mg/kg daily oral. A digest of the protocol:
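Homozygous G542X mice were dosed orally once daily from P21 for 15 days. Controls were 3 WT and 3 mutant mice given water. Afterwards, isolated tissues from each group were stained with hematoxylin and eosin to check for tissue damage.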

The conditions of series [5]: cited from earlier work.
In series [6] the test system is premature termination codons (PTCs) / natural termination codons (NTCs). The note with it: cited from earlier work.

The structures appear in SMILES notation. “And” between values parts separate entries of the source, which are not always exact repeats. Equal values may be shown once.

For the compound `CC(=O)Nc1noc(C)n1` [NV848, N-(5-methyl-1,2,4-oxadiazol-3-yl)acetamide], the “metabolic stability in HLM compared to PTC124” value in series [1] (CYP, UGT and other liver microsome enzymes) is listed as “higher metabolic stability compared to PTC124”. The “consumption after HLM incubation” value stood at 14.62% in series [1] (after 60 min, CYP-DPBS condition); 5.27% in series [1] (after 60 min, CYP-Tris condition); 5.65% in series [1] (after 60 min, CYP/UGT-DPBS condition); 13.04% in series [1] (after 60 min, CYP/UGT-Tris condition). Moreover, the “glucuronate metabolite detection after HLM incubation” value in series [1] is recorded as “no glucuronate metabolites were detected”. The “last detection in lungs” value in series [2] stood at 2 h. Moreover, the “concentration in kidneys (individual mice)” value in series [2] (45 min, found in two mice) was 145 ng/g and 794 ng/g. Further, in series [2] (45 min to 2 h), the concentration in pancreas result is listed as “stable concentrations from 45 min to 2 h”. In series [2] (24 h), this compound yielded an average plasma concentration of 0.06 g/mL. Moreover, the “lung CFTR mRNA expression (real-time RT-PCR)” value in series [3] (CFTR G542X/G542X mice, vs untreated mutant) is given as “increase in CFTR mRNA expression”. Further, the “CFTR detection in lung sections (IHC), apical membranes of pulmonary ducts” value in series [3] (mouse M2) is “intensity similar to CFTR^WT”. Also, the “tissue damage after chronic administration (H&E staining)” value in series [4] (15 days) is listed as “no signs of tissue damage”. Further, the “tolerability of oral treatment for 2 weeks” value in series [4] (CFTR G542X/G542X mice) was “well tolerated in mice and did not cause toxicity”. Further, in series [5], the tolerability in vivo entry is “good tolerability in vivo”. In addition, the “specificity for PTCs” value in series [6] is “specificity for PTCs without interfering with NTCs”.
As to `O=C(O)c1cccc(-c2noc(-c3ccccc3F)n2)c1` [PTC124, reference compound], the “metabolic consumption after HLM incubation” value in series [1] (after 60 min, HLM condition not specified) is listed as 46.25%. Further, the “glucuronate metabolite detection after HLM incubation” value in series [1] is recorded as “glucuronate derivative was the primary metabolite detected”.

The values are drawn from article PMC11638873 (Molecular Therapy, 2024).
